Measurements as given in ChEMBL document CHEMBL4732041, “Sulfonium-based liposome-encapsulated antibiotics deliver a synergistic antibacterial activity” (RSC Med Chem, 2021).
Values after ≈ are worked out from the molar mass of the structure shown. Values joined by “and” are separate entries in the source; they are usually repeats but may differ in a detail not shown here. Equal values may be shown once. Active and inactive are the calls of the source. No cut-off for these calls is given here.

Key:
Pseudomonas aeruginosa [1] = assay: Antibacterial activity against Pseudomonas aeruginosa after 24 hrs by microdilution method; type: functional
Pseudomonas aeruginosa [2] = assay: Antibacterial activity against Pseudomonas aeruginosa MTCC 2488 incubated for 14 to 16 hrs by micro broth dilution method; type: functional; details: time 14-16 hrs
How it was run: (§1)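 Broth microdilution. E. coli and P. aeruginosa grown in LB, S. aureus in BHI, to mid-log phase at 37 °C with shaking. Cells washed and resuspended in PBS, then exposed to graded compound concentrations at 10^6 CFU/mL at 37 °C for 14–16 h. OD600 read. MIC is the lowest concentration with no visible growth or OD close to the bacteria-free control. Repeated thrice at the MIC.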

Staphylococcus aureus [3] = assay: Antibacterial activity against Staphylococcus aureus MTCC 96 incubated for 14 to 16 hrs by micro broth dilution method; type: functional; details: time 14-16 hrs; how it was run: as §1
Staphylococcus aureus [4] = assay: Antibacterial activity against methicillin resistant Staphylococcus aureus incubated for 14 to 16 hrs by micro broth dilution method; type: functional; details: time 14-16 hrs
How it was run: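 MRSA grown in BHI broth at 37 °C with shaking to mid-log phase, harvested, PBS-washed and resuspended in PBS; 10^6 CFU mL−1 incubated with serially varied compound concentrations at 37 °C for 14–16 h; OD600 read. MIC is the lowest concentration with no visible growth or OD near the bacteria-free control; repeated thrice.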

Escherichia coli [5] = assay: Antibacterial activity against Escherichia coli MTCC 1687 incubated for 14 to 16 hrs by micro broth dilution method; type: functional; details: time 14-16 hrs; how it was run: as §1
[6] = Solubility of compound in PBS at pH 7.4; type: physicochemical; details: buffer
Escherichia coli [7] = assay: Bactericidal activity against Escherichia coli MTCC 1687 assessed as fragmented cell morphology incubated for 5 hrs by FESEM analysis; type: functional, organism-based
How it was run: (§2)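 S. aureus MTCC 96 and E. coli MTCC 1687 harvested by centrifugation (5000 rpm, 5 min) and washed. Exposed to compound for 5 h alongside untreated control. Cells washed with water, drop-cast on foil, air-dried, mounted on carbon tape, gold double-coated, and imaged by FESEM.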

[8] = Drug release in PBS at pH 7.4 assessed as tetracyclin release incubated for 60 hours by fluorometric method; details: buffer, pH 7.4, 60 h
Staphylococcus aureus [9] = assay: Bactericidal activity against methicillin resistant Staphylococcus aureus […] by micro broth dilution method; type: functional
Staphylococcus aureus [10] = assay: Bactericidal activity against Staphylococcus aureus MTCC 96 assessed as fragmented cell morphology incubated for 5 hrs by FESEM analysis; type: functional, organism-based; how it was run: as §2
Staphylococcus aureus [11] = assay: Bactericidal activity against Staphylococcus aureus assessed as membrane damage incubated for 5 hrs by cFDA-SE dye based fluorescence microscopic analysis; type: functional, organism-based
How it was run: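 S. aureus cultured and harvested, then exposed to compound (buffer-only control) for 5 h. Cells washed and diluted to 10^6 CFU/mL, stained separately with 30 μM PI or 10 μM cFDA-SE for 30 min, and viewed by fluorescence microscopy.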

HaCaT [12] = assay: Cytotoxicity against human HaCaT cells after 24 hrs by MTT assay; type: cell-based
[13] = Drug release in PBS at pH 7.4 assessed as amoxicillin release incubated for 60 hours by fluorometric method; details: buffer, pH 7.4, 60 h
Staphylococcus aureus [14] = assay: Bactericidal activity against Staphylococcus aureus MTCC 96 […] by micro broth dilution method; type: functional
Pseudomonas aeruginosa [15] = assay: Bactericidal activity against Pseudomonas aeruginosa MTCC 2488 incubated for 24 hrs by micro broth dilution method; type: functional
[16] = Therapeutic index, ratio of IC50 for human HaCaT to MIC for Escherichia coli; type: toxicity; details: HaCaT cells, read-out: TI
Cell membrane [17] = assay: Induction of membrane depolarization in Staphylococcus aureus MTCC 96 assessed as increase in fluorescence intensity at 0 to 4 uM by DiSC3-5 dye based fluorescence assay; type: subcellular; details: dose 0-4 µM
How it was run: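 Mid-log S. aureus MTCC 96 resuspended in 10 mM HEPES with 50 mM glucose and loaded with 0.4 μM (final) DiSC3(5) for 1 h. KCl added to 100 mM, 10 min wait, then compound at 0, 2 or 4 μM or 30 μM valinomycin as positive control. Fluorescence recorded at excitation 620 nm, emission 650 nm.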

[18] = Hemolytic activity against human erythrocytes incubated for 1 hr by UV-vis spectroscopic method; type: ADME, cell-based, Erythrocyte
How it was run: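 Erythrocytes from fresh human blood spun at 1500 rpm for 10 min, PBS-washed, made to 5% haematocrit. Serial compound dilutions incubated with the cells for 1 h at 37 °C. Buffer served as negative control and 0.5% Triton X-100 as positive control. After centrifugation, supernatant absorbance read at 410 nm and % haemolysis computed against both controls.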

Cell membrane [19] = assay: Disruption of bacterial cell membrane in Staphylococcus aureus MTCC 96 assessed as increase in PI uptake by measuring increase in fluorescence intensity by PI dye based spectrofluorometric analysis; type: subcellular; details: time 1-3 hrs, TDE = time-dependent effect
How it was run: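 S. aureus MTCC 96 grown overnight and diluted in medium to 10^6 CFU/mL. Compound added, then incubated at 37 °C, 180 rpm. Samples taken at 1, 2 and 3 h, washed in PBS, stained with 30 μM PI for 30 min, washed again. Fluorescence read at excitation 535 nm, emission 617 nm.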

Staphylococcus aureus [20] = assay: Antibiofilm activity against Staphylococcus aureus MTCC 96 assessed as inhibition of biofilm formation incubated for overnight by crystal violet staining assay; type: functional, organism-based; details: dose 6.25-100 µM
How it was run: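 S. aureus MTCC 96 grown and exposed to compound as in the MIC assay, then incubated overnight. Planktonic cells removed, wells rinsed with PBS and air-dried. Stained with 1% (v/v) crystal violet for 20 min, dried, dye taken up in 95% ethanol, and absorbance read at 590 nm.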

[21] = Therapeutic index, ratio of IC50 for human HaCaT to MIC for Staphylococcus aureus; type: toxicity; details: HaCaT cells
[22] = Aggregation property of compound assessed as spherical aggregates size by dynamic light scattering analysis; type: physicochemical
How it was run: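 Chloroform stock dried to a film by rotary evaporation, hydrated overnight at 50 °C in PBS (137 mM NaCl, 2.7 mM KCl, 8 mM Na2HPO4, 2 mM KH2PO4, pH 7.4), then vortexed and intermittently sonicated to unilamellar vesicles. Hydrodynamic diameter and zeta potential measured by DLS at 25 °C in buffers of different pH.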

Escherichia coli [23] = assay: Bactericidal activity against Escherichia coli MTCC 1687 incubated for 24 hrs by micro broth dilution method; type: functional
[24] = Aggregation property of the compound in aqueous medium assessed as formation of spherical aggregates by FE-TEM analysis; type: physicochemical; details: buffer
How it was run: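 Lipid aggregates prepared in PBS pH 7.4 by film hydration, not extruded, then diluted to half concentration. Applied to carbon-coated copper grid for 1 min, uranyl acetate stain, excess wicked off. Grid dried overnight at 30 °C and imaged by TEM at 200 kV.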

Escherichia coli [25] = assay: Synergistic antibacterial activity against Escherichia coli assessed as amoxicillin MIC encapsulated by compound; type: functional
How it was run: (§3)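 Antibiotic-loaded liposomes (film hydrated with tetracycline or amoxicillin in PBS, freeze–thaw, vortexing, unloaded drug removed by centrifugation) tested by the same broth microdilution protocol: mid-log cells in PBS at 10^6 CFU/mL, 37 °C, 14–16 h, OD600.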

Staphylococcus aureus [26] = assay: Synergistic antibacterial activity against Staphylococcus aureus assessed as amoxicillin MIC encapsulated by compound; type: functional; how it was run: as §3
HaCaT [27] = assay: Cytotoxicity against human HaCaT cells up to 100 uM after 24 hrs by MTT assay; type: cell-based
Staphylococcus aureus [28] = assay: Synergistic antibacterial activity against Staphylococcus aureus assessed as tetracyclin MIC encapsulated by compound; type: functional; how it was run: as §3
Escherichia coli [29] = assay: Synergistic antibacterial activity against Escherichia coli assessed as tetracyclin MIC encapsulated by compound; type: functional; how it was run: as §3

Compound | MIC (Pseudomonas aeruginosa [1]) | MIC (Pseudomonas aeruginosa [2]) [µM] | MIC (Staphylococcus aureus [3]) [µM] | MIC (Staphylococcus aureus [4]) [µM] | MIC (Escherichia coli [5]) [µM] | also measured
CCCCCCCCCCCCC[N+](C)(C)Cc1ccccc1.[Cl-] [BENZALKONIUM CHLORIDE] | 32 µg/mL | – | – | – | – | –
CCCCCCCCCCCCSCc1cc(CN=[N+]=[N-])cc(CSCCCCCCCCCCCC)c1 | – | > 100 | > 100 | > 100 | > 100 | –
CCCCCCCCCCCCSCc1cc(CSCCCCCCCCCCCC)cc(Cn2cc(CS(=O)(=O)O)nn2)c1 | – | > 100 | > 100 | > 100 | > 100 | –
Oc1cc(Cl)ccc1Oc1ccc(Cl)cc1Cl [TRICLOSAN] | > 512 µg/mL | – | – | – | – | –
CC[S+](C)Cc1cc(C[n+]2ccccc2)cc(C[S+](C)CC)c1.F[B-](F)(F)F.F[B-](F)(F)F.F[B-](F)(F)F (stereo unspecified) | – | > 100 | > 100 | > 100 | > 100 | solubility [6]: Soluble
CCCCCCCCCCCC[S+](C)Cc1cc(C[n+]2ccccc2)cc(C[S+](C)CCCCCCCCCCCC)c1.F[B-](F)(F)F.F[B-](F)(F)F.F[B-](F)(F)F (stereo unspecified) | – | 12 | 6.3 | 6.3 | 7.5 | Activity (Escherichia coli [7]): Active; Activity [8]: 40%; MBC (Staphylococcus aureus [9]): 12.5 µM; Activity (Staphylococcus aureus [10]): Active; Activity (Staphylococcus aureus [11]): Active; IC50 (HaCaT [12]): 27 µM; Activity [13]: 60%; MBC (Staphylococcus aureus [14]): 12.5 µM; MBC (Pseudomonas aeruginosa [15]): 24 µM; selectivity ratio [16]: 3.6; Activity (Cell membrane [17]): Active; HC50 at 1 h [18]: 29 µM; Activity (Cell membrane [19]): Tde; Activity (Staphylococcus aureus [20]): Dose-dependent effect; selectivity ratio [21]: 4.3; Activity [22]: 270 nm; MBC (Escherichia coli [23]): 10 µM; Activity [24]: Active
CCCCCCCCN=c1ccn(CCCCCCCCCCn2ccc(=NCCCCCCCC)cc2)cc1.Cl.Cl [OCTENIDINE HYDROCHLORIDE] | 6.25 µM and 3.9 µg/mL | – | – | – | – | –
N=C(NCCCCCCNC(=N)NC(=N)Nc1ccc(Cl)cc1)NC(=N)Nc1ccc(Cl)cc1.O=C(O)[C@H](O)[C@@H](O)[C@H](O)[C@H](O)CO | 15.6 µg/mL and 30.9 µM | – | – | – | – | –
CCCCCCCCCCCCSCc1cc(CSCCCCCCCCCCCC)cc(C[n+]2ccccc2)c1 | – | > 100 | > 100 | > 100 | > 100 | –
CC1(C)S[C@@H]2[C@H](NC(=O)[C@H](N)c3ccc(O)cc3)C(=O)N2[C@H]1C(=O)O [AMOXICILLIN] | – | 4.3 (≈ 1.57 µg/mL) | 6.8 (≈ 2.48 µg/mL) | > 50 | 11 (≈ 4.02 µg/mL) | IC50 (HaCaT [12]): 29.4 µM; MIC (Escherichia coli [25]): 1.7 µM; MIC (Staphylococcus aureus [26]): 1.2 µM
CCCCCCCCCCCC[S+](C)Cc1cc(Cn2cc(CS(=O)(=O)O)nn2)cc(C[S+](C)CCCCCCCCCCCC)c1.F[B-](F)(F)F.F[B-](F)(F)F (stereo unspecified) | – | 25 | 10 | 25 | 12 | MBC (Staphylococcus aureus [9]): > 100 µM; MBC (Staphylococcus aureus [14]): 12.5 µM; MBC (Pseudomonas aeruginosa [15]): 50 µM; HC50 at 1 h [18]: 35 µM; Activity (HaCaT [27]): Non-Toxic; MBC (Escherichia coli [23]): 20 µM
CCSCc1cc(CSCC)cc(C[n+]2ccccc2)c1 | – | > 100 | > 100 | > 100 | > 100 | –
CN(C)[C@@H]1C(O)=C(C(N)=O)C(=O)[C@@]2(O)C(O)=C3C(=O)c4c(O)cccc4[C@@](C)(O)[C@H]3C[C@@H]12 [TETRACYCLINE] | – | 14 (≈ 6.22 µg/mL) | 4.2 (≈ 1.87 µg/mL) | > 100 | 8.5 (≈ 3.78 µg/mL) | MIC (Staphylococcus aureus [28]): 0.7 µM; IC50 (HaCaT [12]): 8 µM; MIC (Escherichia coli [29]): 2 µM
